Source: ChEMBL document CHEMBL1156133, “Losartan-antioxidant hybrids: novel molecules for the prevention of hypertension-induced cardiovascular damage” (J Med Chem, 2009)
Active and inactive are the calls of the source. The calls are words filed in the database; no cut-off is given here.

Tests used:
Rattus norvegicus [1] = test: Antihypertensive activity in L-NAME-induced Wistar rat assessed as decrease in blood creatinine level at 30 mg/kg/day, po for last 4 weeks measured after 8 weeks; type: functional
Procedure, shortened: (§1)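 Two-month-old male Wistar rats given L-NAME in drinking water (20 mg/kg/day) for 8 weeks. From week 4, treatment is given daily in drinking water during 12.00–18.00 h, at the dose stated in the line. Ten rats per group. Sacrificed under halothane between 9.00 and 10.00 h. Serum is measured on an automatic analyzer. Mean ± SEM, nonparametric statistics.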

Rattus norvegicus [2] = test: Antihypertensive activity in L-NAME-induced Wistar rat assessed as decrease in blood cholesterol level at 30 mg/kg/day, po for last 4 weeks measured after 8 weeks; type: functional; procedure, shortened: as §1
Rattus norvegicus [3] = test: Antihypertensive activity in L-NAME-induced Wistar rat assessed as decrease in blood ALT level at 30 mg/kg/day, po for last 4 weeks measured after 8 weeks; type: functional; procedure, shortened: as §1
Rattus norvegicus [4] = test: Antihypertensive activity in L-NAME-induced Wistar rat assessed as decrease in blood Na+ level at 30 mg/kg/day, po for last 4 weeks measured after 8 weeks; type: functional; procedure, shortened: as §1
Rattus norvegicus [5] = test: Antihypertensive activity in L-NAME-induced Wistar rat assessed as decrease in blood urea level at 30 mg/kg/day, po for last 4 weeks measured after 8 weeks; type: functional; procedure, shortened: as §1
Rattus norvegicus [6] = test: Antihypertensive activity in L-NAME-induced Wistar rat assessed as decrease in blood […] level at 30 mg/kg/day, po for last 4 weeks measured after 8 weeks; type: functional; procedure, shortened: as §1
Rattus norvegicus [7] = test: Antihypertensive activity in L-NAME-induced Wistar rat assessed as decrease in blood LDH level at 30 mg/kg/day, po for last 4 weeks measured after 8 weeks; type: functional; procedure, shortened: as §1
Rattus norvegicus [8] = test: Antihypertensive activity in L-NAME-induced Wistar rat assessed as decrease in blood calcium level at 30 mg/kg/day, po for last 4 weeks measured after 8 weeks; type: functional; procedure, shortened: as §1
Rattus norvegicus [9] = test: Antihypertensive activity in Wistar rat assessed as normalization of L-NAME-induced fibronectin content in vessel walls at 30 mg/kg/day, po for 4 weeks in presence of losartan; type: functional, organism-based
Procedure, shortened: (§2)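 Male Wistar rats on L-NAME in drinking water (20 mg/kg/day) for 8 weeks, treatments in drinking water for the last 4 weeks. Thoracic aorta lysates run on SDS-PAGE and Western blotted for collagen type I, fibronectin or HNE-lysine, with β-tubulin as loading control; ECL detection, densitometry. Expressed as percent of basal; mean ± SEM of 10 experiments.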

Rattus norvegicus [10] = test: Antihypertensive activity in Wistar rat assessed as normalization of L-NAME-induced aorta thickness at 10 mg/kg/day, po for 4 weeks; type: functional, organism-based
Procedure, shortened: (§3)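 L-NAME (20 mg/kg/day, drinking water, 8 weeks) hypertensive two-month-old male Wistar rats; treatments in drinking water daily for the last 4 weeks. Systolic pressure by tail-cuff in conscious animals. At sacrifice heart weighed (corrected to body weight); aortic rings from descending thoracic aorta, formaldehyde-flushed, media thickness by planimetry. Mean ± SEM of 10 rats.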

Rattus norvegicus [11] = test: Antihypertensive activity in Wistar rat assessed as normalization of L-NAME-induced collagen 1 level in vessel walls at 30 mg/kg/day, po for 4 weeks in presence of losartan; type: functional, organism-based; procedure, shortened: as §2
Rattus norvegicus [12] = test: Antihypertensive activity in L-NAME-induced Wistar rat assessed as decrease in blood triglyceride level at 30 mg/kg/day, po for last 4 weeks measured after 8 weeks; type: functional; procedure, shortened: as §1
Rattus norvegicus [13] = test: Antihypertensive activity in Wistar rat assessed as normalization of L-NAME-induced heart weight at 30 mg/kg/day, po for 4 weeks in presence of L-NAME; type: functional, organism-based; procedure, shortened: as §3
[14] = Antioxidant activity assessed as inhibition of oxidation of chromogen (ABTS) measured per mmol/L of product by total antioxidant assay; type: functional
Procedure, shortened: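 Total antioxidant status kit: inhibition of ABTS oxidation by metmyoglobin and hydrogen peroxide, followed at 600 nm absorbance; antioxidant ability proportional to absorbance reduction, expressed as mM. Compounds tested at 1 mmol/L.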

Rattus norvegicus [15] = test: Antihypertensive activity in L-NAME-induced Wistar rat assessed as decrease in blood AST level at 30 mg/kg/day, po for last 4 weeks measured after 8 weeks; type: functional; procedure, shortened: as §1
VSMC = test: Displacement of [125I]angiotensin II from angiotensin 2 receptor in Wistar rat VSMC cells by gamma-counter; type: cell-based; design: concentration or dose not given beside the values
Procedure, shortened: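 Rat aortic VSMC (collagenase-derived primary cultures, passages 3-5) resuspended in Tris-glucose-NaCl buffer pH 7.4 at 0.5 μg/μL protein; 125 μg protein incubated 45 min with 0.15 nM 125I-angiotensin II plus compound. Bound separated by centrifugation, pellet washed with cold 0.15 M NaCl, gamma counted; nonspecific binding with 10^-4 M angiotensin II.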

Rattus norvegicus [16] = test: Antihypertensive activity in Wistar rat assessed as normalization of L-NAME-induced HNE-lysine accumulation in vessel walls at 30 mg/kg/day, po for 4 weeks in presence of losartan; type: functional, organism-based; procedure, shortened: as §2
Rattus norvegicus [17] = test: Antihypertensive activity in Wistar rat assessed as normalization of L-NAME-induced systolic blood pressure at 10 mg/kg/day, po for 4 weeks; type: functional, organism-based; settings: Artery; procedure, shortened: as §3
Rattus norvegicus [18] = test: Antihypertensive activity in L-NAME-induced Wistar rat assessed as decrease in blood protein level at 30 mg/kg/day, po for last 4 weeks measured after 8 weeks; type: functional; procedure, shortened: as §1
Rattus norvegicus [19] = test: Antihypertensive activity in L-NAME-induced Wistar rat assessed as decrease in blood glucose level at 30 mg/kg/day, po for last 4 weeks measured after 8 weeks; type: functional; procedure, shortened: as §1
Rattus norvegicus [20] = test: Antihypertensive activity in Wistar rat assessed as normalization of L-NAME-induced systolic blood pressure at 30 mg/kg/day, po for 4 weeks; type: functional, organism-based; settings: Artery; procedure, shortened: as §3
Rattus norvegicus [21] = test: Antihypertensive activity in Wistar rat assessed as change in blood LDH level at 10 mg/kg/day, po measured after 8 weeks in presence of losartan; type: functional
Rattus norvegicus [22] = test: Antihypertensive activity in Wistar rat assessed as change in blood LDH level at 10 mg/kg/day, po measured after 8 weeks; type: functional
Rattus norvegicus [23] = test: Antihypertensive activity in Wistar rat assessed as change in blood creatinine level at 10 mg/kg/day, po measured after 8 weeks; type: functional
Procedure, shortened: (§4)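 Two-month-old male Wistar rats given L-NAME in drinking water (20 mg/kg/day) for 8 weeks; from week 4, test treatments also in drinking water daily (12.00-18.00 h). Sacrificed under halothane anesthesia at 8 weeks; serum biochemical parameters measured by automatic analyzer. Mean ± SEM of 10 rats; nonparametric statistics.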

Rattus norvegicus [24] = test: Antihypertensive activity in Wistar rat assessed as decrease in L-NAME-induced fibronectin content in vessel walls at 10 mg/kg/day, po for 4 weeks in presence of losartan; type: functional, organism-based; procedure, shortened: as §2
Rattus norvegicus [25] = test: Antihypertensive activity in Wistar rat assessed as change in blood Na+ level at 10 mg/kg/day, po measured after 8 weeks in presence of losartan; type: functional
Rattus norvegicus [26] = test: Antihypertensive activity in Wistar rat assessed as change in blood glucose level at 10 mg/kg/day, po measured after 8 weeks in presence of losartan; type: functional; procedure, shortened: as §4
Rattus norvegicus [27] = test: Antihypertensive activity in Wistar rat assessed as change in blood calcium level at 10 mg/kg/day, po measured after 8 weeks; type: functional
Rattus norvegicus [28] = test: Antihypertensive activity in Wistar rat assessed as change in blood […] level at 10 mg/kg/day, po measured after 8 weeks; type: functional
Rattus norvegicus [29] = test: Antihypertensive activity in Wistar rat assessed as change in blood urea level at 10 mg/kg/day, po measured after 8 weeks in presence of losartan; type: functional; procedure, shortened: as §4
Rattus norvegicus [30] = test: Antihypertensive activity in Wistar rat assessed as change in blood cholesterol level at 10 mg/kg/day, po measured after 8 weeks; type: functional
Rattus norvegicus [31] = test: Antihypertensive activity in Wistar rat assessed as change in blood ALT level at 10 mg/kg/day, po measured after 8 weeks in presence of losartan; type: functional
Rattus norvegicus [32] = test: Antihypertensive activity in Wistar rat assessed as change in blood triglyceride level at 10 mg/kg/day, po measured after 8 weeks in presence of losartan; type: functional; procedure, shortened: as §4
Rattus norvegicus [33] = test: Antihypertensive activity in Wistar rat assessed as change in blood glucose level at 10 mg/kg/day, po measured after 8 weeks; type: functional; procedure, shortened: as §4
Rattus norvegicus [34] = test: Antihypertensive activity in Wistar rat assessed as change in blood ALT level at 10 mg/kg/day, po measured after 8 weeks; type: functional
Rattus norvegicus [35] = test: Antihypertensive activity in Wistar rat assessed as change in blood calcium level at 10 mg/kg/day, po measured after 8 weeks in presence of losartan; type: functional
Rattus norvegicus [36] = test: Antihypertensive activity in Wistar rat assessed as decrease in L-NAME-induced HNE-lysine accumulation in vessel walls at 10 mg/kg/day, po for 4 weeks in presence of losartan; type: functional, organism-based; procedure, shortened: as §2
Rattus norvegicus [37] = test: Antihypertensive activity in Wistar rat assessed as change in blood cholesterol level at 10 mg/kg/day, po measured after 8 weeks in presence of losartan; type: functional
Rattus norvegicus [38] = test: Antihypertensive activity in Wistar rat assessed as change in blood creatinine level at 10 mg/kg/day, po measured after 8 weeks in presence of losartan; type: functional; procedure, shortened: as §4
Rattus norvegicus [39] = test: Antihypertensive activity in Wistar rat assessed as change in blood AST level at 10 mg/kg/day, po measured after 8 weeks; type: functional
Rattus norvegicus [40] = test: Plasma concentration in po dosed Wistar rat assessed as EXP-3174 level after 4 weeks in presence of losartan; type: ADME, organism-based; settings: in vivo, 672 h
Procedure, shortened: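 Separate groups of Wistar rats dosed in drinking water for 4 weeks (n = 4-6 per group), then sacrificed and plasma analyzed by HPLC-MS/MS (triple quadrupole, electrospray), isocratic MeOH/water with 0.1% formic acid, 40 °C. Two plasma samples per animal; mean ± SEM.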

Rattus norvegicus [41] = test: Antihypertensive activity in Wistar rat assessed as change in blood AST level at 10 mg/kg/day, po measured after 8 weeks in presence of losartan; type: functional
Rattus norvegicus [42] = test: Antihypertensive activity in Wistar rat assessed as change in blood Na+ level at 10 mg/kg/day, po measured after 8 weeks; type: functional
Rattus norvegicus [43] = test: Antihypertensive activity in Wistar rat assessed as change in blood protein level at 10 mg/kg/day, po measured after 8 weeks; type: functional; procedure, shortened: as §4
Rattus norvegicus [44] = test: Antihypertensive activity in Wistar rat assessed as change in blood protein level at 10 mg/kg/day, po measured after 8 weeks in presence of losartan; type: functional; procedure, shortened: as §4
Rattus norvegicus [45] = test: Antihypertensive activity in Wistar rat assessed as decrease in L-NAME-induced collagen 1 level in vessel walls at 10 mg/kg/day, po for 4 weeks in presence of losartan; type: functional, organism-based; procedure, shortened: as §2
Rattus norvegicus [46] = test: Antihypertensive activity in Wistar rat assessed as change in blood […] level at 10 mg/kg/day, po measured after 8 weeks in presence of losartan; type: functional
Rattus norvegicus [47] = test: Antihypertensive activity in Wistar rat assessed as change in blood triglyceride level at 10 mg/kg/day, po measured after 8 weeks; type: functional; procedure, shortened: as §4
Rattus norvegicus [48] = test: Antihypertensive activity in Wistar rat assessed as change in blood urea level at 10 mg/kg/day, po measured after 8 weeks; type: functional; procedure, shortened: as §4

## CCCCc1ncc(COC(=O)CCc2ccc(O)c(O)c2)n1Cc1ccc(-c2ccccc2-c2nnn[nH]2)cc1
Rattus norvegicus [1]
  Activity: 0.43 mg/dL
Rattus norvegicus [2]
  Activity: 55 mg/dL
Rattus norvegicus [3]
  Activity: 25 IU/L
Rattus norvegicus [4]
  Activity: 151 mmol/L
Rattus norvegicus [5]
  Activity: 24 mg/dL
Rattus norvegicus [6]
  Activity: 4.4 mmol/L
Rattus norvegicus [7]
  Activity: 600 IU/L
Rattus norvegicus [8]
  Activity: 8.6 mg/dL
Rattus norvegicus [9]
  Activity: Active
Rattus norvegicus [10]
  Activity: inactive
Rattus norvegicus [11]
  Activity: Active
Rattus norvegicus [12]
  Activity: 60 mg/dL
Rattus norvegicus [13]
  Activity: Active
[14]
  Activity: 0.31 mmol/L
Rattus norvegicus [15]
  Activity: 85 IU/L
VSMC
  Activity: 60%
Rattus norvegicus [16]
  Activity: Active
Rattus norvegicus [17]
  Activity: inactive
Rattus norvegicus [18]
  Activity: 4.5 g/dL
Rattus norvegicus [19]
  Activity: 149 mg/dL
Rattus norvegicus [20]
  Activity: Active

## O=C(O)CCc1ccc(O)c(O)c1 [DIHYDROCAFFEIC ACID]
Rattus norvegicus [21]
  Activity: 610 IU/L
Rattus norvegicus [22]
  Activity: 591 IU/L
Rattus norvegicus [23]
  Activity: 0.47 mg/dL
Rattus norvegicus [24]
  Activity: Active
Rattus norvegicus [25]
  Activity: 148 mmol/L
Rattus norvegicus [26]
  Activity: 168 mg/dL
Rattus norvegicus [27]
  Activity: 8.8 mg/dL
Rattus norvegicus [28]
  Activity: 4.1 mmol/L
Rattus norvegicus [29]
  Activity: 24 mg/dL
Rattus norvegicus [30]
  Activity: 58 mg/dL
Rattus norvegicus [31]
  Activity: 22 IU/L
Rattus norvegicus [32]
  Activity: 69 mg/dL
Rattus norvegicus [33]
  Activity: 170 mg/dL
Rattus norvegicus [34]
  Activity: 24 IU/L
Rattus norvegicus [35]
  Activity: 8.5 mg/dL
Rattus norvegicus [36]
  Activity: Active
Rattus norvegicus [37]
  Activity: 54 mg/dL
Rattus norvegicus [38]
  Activity: 0.44 mg/dL
Rattus norvegicus [39]
  Activity: 77 IU/L
Rattus norvegicus [40]
  concentration: 19.4 nM
Rattus norvegicus [41]
  Activity: 93 IU/L
Rattus norvegicus [42]
  Activity: 148 mmol/L
Rattus norvegicus [43]
  Activity: 5.2 g/dL
Rattus norvegicus [44]
  Activity: 4 g/dL
Rattus norvegicus [45]
  Activity: Active
Rattus norvegicus [46]
  Activity: 4.2 mmol/L
Rattus norvegicus [47]
  Activity: 70 mg/dL
Rattus norvegicus [48]
  Activity: 27 mg/dL
